Screening results as filed in PubChem BioAssay.
M5 PAM: positive allosteric modulators of human muscarinic M5 receptor; CHO-K1 hM5, Fluo-8 calcium, ACh EC20 PAM; 0% = ACh EC20, 100% = ACh EC100; AID 624038; 0.3% of 360,000 active; activation, % at 3 µM; P08912;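 active = activation above the run cutoff, the mean activation of all test compounds plus 3 SD, cut at about 18% in these data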
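Replicates: One well per compound, no replicates | System: Human M5 receptor in CHO-K1 cells | Benchmarks: Low control EC20 acetylcholine (0%), high control EC100 acetylcholine (100%) | Probe or stimulus: Acetylcholine, EC20 level | Times: Fluo-8 loading 80 min at 37 °C plus 30 min room temperature | Signal: Intracellular calcium via Fluo-8 fluorescence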
M5 antag: antagonists of human muscarinic M5 receptor (CHRM5). P08912. CHO-hM5 cells, Fluo-8 calcium fluorescence, ACh EC80. inhibition, % at 3 µM. 0.59% of 360,000 active;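 active = inhibition above a per-plate cutoff, the mean of that plate's test compounds plus 3 SD, cut at about 27% in these data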
CHRM4 agonist: agonists of human muscarinic M4 receptor (CHRM4); P08173; 0.14% of 360,000 active; CHO-K1 hM4/Gqi5, Fluo-8 calcium fluorescence; vehicle 0%, full acetylcholine response 100%; activation, % at 3 µM; AID 624127;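 active = activation above the run mean over all test wells plus 3 SD, cut at about 32% in these data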;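 note: peak over basal fluorescence ratio per well then scaled between controls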
Target sequence (P08173 whole entry, looked up): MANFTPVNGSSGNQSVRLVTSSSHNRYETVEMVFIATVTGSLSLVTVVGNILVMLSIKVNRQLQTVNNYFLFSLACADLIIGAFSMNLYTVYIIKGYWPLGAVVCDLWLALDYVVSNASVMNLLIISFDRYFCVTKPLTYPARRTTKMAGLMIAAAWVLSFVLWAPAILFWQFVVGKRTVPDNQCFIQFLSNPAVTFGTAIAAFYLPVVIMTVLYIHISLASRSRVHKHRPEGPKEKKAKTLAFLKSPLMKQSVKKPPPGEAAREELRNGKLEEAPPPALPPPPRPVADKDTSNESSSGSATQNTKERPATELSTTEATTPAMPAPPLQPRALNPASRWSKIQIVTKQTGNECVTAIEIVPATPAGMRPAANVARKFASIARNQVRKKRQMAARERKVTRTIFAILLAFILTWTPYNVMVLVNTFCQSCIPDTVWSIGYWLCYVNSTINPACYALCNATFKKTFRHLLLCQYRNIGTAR
CHRM4 antagonist: antagonists of human muscarinic M4 receptor (CHRM4) | inhibition, % at 3 µM | CHO-hM4 cells, ACh EC80, Fluo-8 calcium fluorescence | 0.73% of 360,000 active | P08173;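 active = inhibition above its plate's cutoff, the mean inhibition of sample wells plus 3 SD, cut at about 27% in these data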
M5 ag: CHRM5 agonism in calcium assay; P08912; CHO-K1 hM5 cells, Fluo-8 calcium fluorescence; 0% DMSO wells, 100% maximal acetylcholine response; activation, % at 3 µM; 0.19% of 360,000 active;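 active = activation above the run's mean over test compounds plus 3 SD, cut at about 23% in these data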;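 note: signal is peak over basal fluorescence ratio across the kinetic read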
CHRM4 PAM: positive allosteric modulators of human muscarinic M4 receptor; CHO-K1 hM4/Gqi5, Fluo-8 calcium fluorescence, ACh EC20; 0% = ACh EC20, 100% = maximal ACh; activation, % at 3 µM; 0.4% of 360,000 active; AID 624126;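 active = activation above its plate's cutoff, the mean activation of sample wells plus 3 SD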
Hits are given with their value; – = inactive; · = no result shown. An excerpt weighted towards active compounds, which were near 1.8% of everything screened.

SMILES	M5 PAM	M5 antag	CHRM4 agonist	CHRM4 antagonist	M5 ag	CHRM4 PAM
Cc1ccc(NC(=O)c2cc([N+](=O)[O-])ccc2N2CCOCC2)cc1S(=O)(=O)N(C)C	–	–	–	49	–	–
COc1cc(/C=N/NC(=O)c2ccncc2)ccc1Oc1ccc([N+](=O)[O-])cn1	18	–	–	–	–	–
CC(=NNC(=O)c1ccncc1)c1ccccc1O	–	–	–	–	–	–
CCCS(=O)(=O)NC(=O)C1(C)CCCN(C(=O)c2cc(F)ccc2C)C1 (stereo not given)	–	–	–	–	–	–
Cn1cnc(S(=O)(=O)N2CCCC(c3cc(C(=O)Nc4ccc(F)c(Cl)c4)no3)C2)c1 (stereo not given)	–	–	–	–	–	–
CC(=O)c1c(N)c(C#N)c(C)n1-c1ccc(Br)cc1	35	27	–	–	–	–
Cc1cc(C(=O)NC2CCCc3c2cnn3-c2ccc(C(C)(C)C)cc2)nn1C (stereo not given)	–	35.4	–	–	–	–
CCCCCN1CC(=O)N2[C@@H](Cc3c([nH]c4ccccc34)C2(C)C)C1=O	–	–	–	–	–	–
Cc1nc(-c2nnc(-c3ccccc3)o2)c(C(F)(F)F)o1	–	–	–	29	–	–
Cc1c(O)c(S(=O)c2ccccc2)c(=O)n(-c2ccccc2)c1-c1ccccc1 (stereo not given)	–	–	–	–	–	–
COc1ccc(-c2c(C)oc3c(CN4CCOCC4)c(O)ccc3c2=O)cc1OC	–	–	–	–	–	–
Cc1nc2scc(-c3ccccc3)c2c(=O)o1	23.3	–	–	–	–	–
C/C(=N\Nc1nnc(-c2ccccc2)c(-c2ccccc2)n1)c1cccc([N+](=O)[O-])c1	–	–	–	–	–	–
Nc1nc(-c2ccc3c(c2)CCCC3)cs1	20	–	–	–	–	–
O=C(c1cccc(S(=O)(=O)N2CCCCC2)c1)N1CCN(c2ccccc2)CC1	–	–	–	–	–	–
COc1cccc(CNc2nc(NCC3CC3)nc3ccsc23)c1	–	30.6	–	–	–	–
CN1C2CC(OC(=O)C(CO)c3ccccc3)CC1C1OC12 (stereo not given)	·	·	–	99	·	–
CC1CCCC(NC(=S)Nc2ccc(SC(F)F)cc2)C1C (stereo not given)	–	31	–	–	–	–
COc1cc2cc(C(c3nnnn3C3CCCC3)N(C)C3CCCCC3)c(=O)[nH]c2cc1OC (stereo not given)	–	–	–	–	–	–
C#CC[N+]1(CC#Cc2ccccc2)CCCCC1	–	–	–	–	–	–
O=C(NCC(=O)N(Cc1ccccc1)C(C(=O)NC1CCCC1)c1cccnc1)c1ccco1 (stereo not given)	–	–	–	–	–	18.0
OCCN(CCO)CC(O)CN1c2ccccc2Sc2ccccc21 (stereo not given)	–	–	–	–	–	–
CCCCCOc1ccc(Br)cc1CSC(=N)N	–	32	–	–	–	–
Cc1oc2c(CN3CCOCC3)c(O)ccc2c(=O)c1-c1ccc(Cl)cc1	–	–	–	–	–	–
Cc1cc(C)c(CN2CCN(C(=O)Cn3ccc(N)nc3=O)CC2)c(C)c1	–	–	–	–	–	–
SMILES	M5 PAM	M5 antag	CHRM4 agonist	CHRM4 antagonist	M5 ag	CHRM4 PAM
COc1ccc(CNC(=O)COC(=O)c2ccc3ncsc3c2)cc1OC	–	–	–	–	–	–
Cc1nc2ccccc2c(=O)n1-c1ccc(F)c(NS(=O)(=O)c2ccccc2F)c1	–	–	–	–	–	–
COc1ccc(C2CC(c3ccccc3)=NN2c2ccc(S(N)(=O)=O)cc2)cc1 (stereo not given)	–	–	–	–	–	–
CC(O)[C@H]1CNC(=O)C(=O)N1CCc1cccc(F)c1 (stereo not given in full)	–	–	–	–	–	–
Cc1nc2ccccc2c(=O)n1NC(=O)c1cccc(Cl)c1	–	–	–	28	–	–
S=C(NCCc1ccccc1)N1CCCC1	–	–	–	–	–	–
Cc1ccc(NC(=O)CSc2nn(-c3ccccc3)c(=S)s2)cc1S(=O)(=O)N(C)C	–	29.7	–	–	–	–
Cc1cccc(NC(=O)CN2CCN(C(=O)c3cnn(Cc4ccccc4)c3)CC2)c1C	–	–	–	–	–	–
COc1ccccc1CCn1cnc(Cc2ccccc2)c1C(C)C	–	–	–	33	–	–
Cc1cccc(NC(=O)c2sc3nc(-c4ccc(F)cc4)cn3c2C)n1	–	32	–	–	–	–
O=C(NC(c1cccnc1)C(F)(F)F)c1cc(COc2ccc3c(c2)CCCC3)on1 (stereo not given)	–	29	–	–	–	–
CCCC(=O)N1CCC1(C)C(=O)Nc1ccc(C)c(C)c1 (stereo not given)	–	–	–	–	–	–
NC(Cc1ccccc1)c1csc(Nc2nccc(C(F)(F)F)n2)n1 (stereo not given)	–	–	–	–	–	–
CCC(=O)Nc1ccc(NC(=S)NC(=O)/C=C/c2ccco2)cc1	–	–	–	–	–	–
O=C(CN1CCc2ccccc2C1)Nc1ccc(F)cc1	–	–	–	–	–	–
CCOc1ccc(NC(=O)c2cccc(-n3cnnn3)c2)cc1	–	–	–	26.6	–	–
COc1cccc(CNC(=O)c2cccc(NC(=O)C3=C(C)OCCS3)c2)c1	–	–	–	–	–	–
CCOc1ccc(C(=O)NCC(C)CN(C)C)cc1OCC (stereo not given)	22	–	–	–	–	–
NS(=O)(=O)c1ccc(NC(=S)NCCc2ccccc2)cc1	–	–	–	–	–	–
CN(C)CCCN(C(=O)CCc1ccccc1)c1nc2ccc(F)cc2s1	–	–	–	–	–	–
CCOC(=O)C1CCN(c2cc3c(cc2NC(=O)c2ccccc2OCC)n(C)c(=O)n3C)CC1	–	33.9	–	–	–	–
O=c1ccnc(SCCc2ccc([N+](=O)[O-])cc2)[nH]1	–	–	–	–	–	–
CN(C)CCCN(C(=O)CCc1ccccc1)c1nc2ccc(Br)cc2s1	–	–	34	53	–	–
